MPTP inh: mitochondrial permeability transition pore inhibitors, primary screen, biochemical, isolated mouse mitochondria, absorbance; Ca2+ swelling absorbance, 30 min; inhibition, % at 10 µM; 1.4% of 360,000 active;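 active = inhibition of 50% or more, scaled per plate between neutral and stimulator controls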;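 also: 0% = DMSO wells given calcium and 100% = 1 mM EGTA wells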
GPR7 antagonist: GPR7 receptor antagonists, primary screen, cell-based, fluorescence, single concentration; Neuropeptides B/W receptor type 1 (Homo sapiens), P48145; GPR7-expressing cells, fluorescence antagonist assay; inhibition, % at 4.4 µM; 1.1% of 290,000 active; AID 1861, 2009; in the data active = inhibition above about 16%, passing the limit was not always enough;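 also: cells stimulated with the agonist NPW; 0% = agonist with vehicle and 100% = vehicle without agonist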
DAGLB inh: DAGLB lipase inhibitors, primary screen, biochemical, fluorescence, HTS | inhibition, % at 5.17 µM | AID 504411, 2011 | 0.059% of 340,000 active | HEK293T DAGLB membrane lysate, EnzChek fluorogenic substrate; in the data active = inhibition above about 34%;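 also: 0% = enzyme with vehicle and 100% = wells lacking enzyme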
Target sequence (Q8NCG7 whole entry, looked up): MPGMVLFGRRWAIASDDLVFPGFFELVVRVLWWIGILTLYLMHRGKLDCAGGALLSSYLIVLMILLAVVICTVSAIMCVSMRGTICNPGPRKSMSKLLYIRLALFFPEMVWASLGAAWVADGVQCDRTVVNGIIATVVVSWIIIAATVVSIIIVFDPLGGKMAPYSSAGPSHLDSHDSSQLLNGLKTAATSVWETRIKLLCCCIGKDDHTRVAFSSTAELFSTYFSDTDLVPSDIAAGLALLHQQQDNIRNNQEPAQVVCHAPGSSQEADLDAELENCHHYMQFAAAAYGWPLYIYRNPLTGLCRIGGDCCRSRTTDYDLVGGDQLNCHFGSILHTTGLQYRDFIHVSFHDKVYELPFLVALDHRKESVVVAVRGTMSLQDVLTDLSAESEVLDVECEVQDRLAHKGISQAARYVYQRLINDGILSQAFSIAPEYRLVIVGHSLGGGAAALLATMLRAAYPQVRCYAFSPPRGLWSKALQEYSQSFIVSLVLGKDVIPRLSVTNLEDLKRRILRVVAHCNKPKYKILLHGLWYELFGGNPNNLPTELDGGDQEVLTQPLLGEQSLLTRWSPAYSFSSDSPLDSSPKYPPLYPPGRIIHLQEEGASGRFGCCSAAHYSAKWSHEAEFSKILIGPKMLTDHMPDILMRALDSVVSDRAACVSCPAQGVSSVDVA
TAAR1 antag: human TAAR1 antagonists, primary screen, Fluo-8 calcium fluorescence, CHO RD-HGA16 cells | antagonist | inhibition, % at 3 µM | 1.5% of 360,000 active | AID 624466, 2012;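 active = inhibition above a per-plate cutoff, the mean inhibition of test compounds on that plate plus 3 SD, cut at about 49% in these data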;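 also: 0% = DMSO plus EC80 beta-PEA response and 100% = DMSO alone without agonist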
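Assay system: CHO-derived RD-HGA16 cells stably expressing human TAAR1 plus Gα16. Timing: 140 s kinetic read after compound, 140 s after agonist. Technique: kinetic Fluo-8 calcium fluorescence measurement. Measure: % inhibition of agonist calcium response.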
TAAR1 agonist: human TAAR1 agonists, primary screen, Fluo-8 calcium fluorescence, CHO RD-HGA16 cells | vehicle wells 0%, saturating PEA agonist 100% | 0.99% of 360,000 active | AID 624467, 2012 | activation, % at 3 µM;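 active = activation above the mean activation of all test compounds in the run plus 3 SD, cut at about 38% in these data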
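Test system: RD-HGA16 (CHO) cells co-expressing Gα16 and hTAAR1 | Doses: Single dose, 3 µM | Schedule: 17-24 h seeding, 75 min 37 °C dye, 30 min RT | Evaluation: % activation from peak over basal fluorescence ratio, DMSO-to-PEA scaled | Technique: Kinetic Fluo-8 calcium fluorescence | Benchmarks: Low control DMSO, high control PEA (EC100)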
An asterisk follows results filed as active. This is a sample that favours compounds with a hit; in the whole collection about 4% have one here.

`COC(=O)c1cc(Cl)ccc1NCC(N)c1ccccc1` (centres undefined) gave MPTP inh 8, TAAR1 antag -10 and TAAR1 agonist 36.
For COc1ccc(N(C)S(=O)(=O)c2cccc(C(=O)OCC(=O)N3CC(C)CC(C)C3)c2)cc1 (centres undefined) the results were MPTP inh 4, DAGLB inh -3, TAAR1 antag 54* and TAAR1 agonist 9.
`O=C(Cn1c(=O)oc2ccccc21)NCc1ccco1` gave MPTP inh -1, GPR7 antagonist 18*, DAGLB inh 0, TAAR1 antag -19 and TAAR1 agonist 1.
CC[C@@H](C)[C@H](NC(=O)OC(C)(C)C)c1nnc(S(=O)(=O)Cc2cc(C)ccc2C)o1 was read as MPTP inh 27, GPR7 antagonist 24*, DAGLB inh 3, TAAR1 antag 13 and TAAR1 agonist 8.
For Cc1ccc(O)c(NC(=S)NC(=O)/C=C/c2ccccc2)c1 the results were MPTP inh 2, GPR7 antagonist -11, DAGLB inh 0, TAAR1 antag -12 and TAAR1 agonist 4.
O=C(Nc1ccncc1)c1cc(-c2cccc(Br)c2)nc2ccccc12 was read as MPTP inh 2, DAGLB inh 0, TAAR1 antag 38 and TAAR1 agonist -1.
Screening Cc1ccc(/C=N/NC(=O)c2nnn(-c3nonc3N)c2C(C)C)s1 returned MPTP inh -1, GPR7 antagonist -8, DAGLB inh -2, TAAR1 antag -1 and TAAR1 agonist 47*.
For COc1ccc(NC(=O)CSc2nc3ccsc3c(=O)n2CCCCCC(=O)O)cc1 the results were MPTP inh 0, GPR7 antagonist 11, DAGLB inh -6, TAAR1 antag 50* and TAAR1 agonist 4.
`CC(C)(C)Cc1c(-c2cccc(Cl)c2)nc2ccc(Br)cn12` gave MPTP inh -1, TAAR1 antag -20 and TAAR1 agonist 5.
Screening COc1cccc(C(=Cc2ccc([N+](=O)[O-])cc2)C(=O)O)c1 returned MPTP inh 0, DAGLB inh -2, TAAR1 antag -10 and TAAR1 agonist -1.
Screening CC(Nc1nc(N2CCNCC2)nc2ccccc12)c1ccccc1 (centres undefined) returned MPTP inh -2, GPR7 antagonist -3, DAGLB inh 1, TAAR1 antag 39 and TAAR1 agonist 39*.
Screening CCCN(CCC)Cc1cc(=O)oc2ccccc12 returned TAAR1 antag 16 and TAAR1 agonist 2.
Screening CC1CN(C(=O)c2cccc(S(=O)(=O)N3CCN(c4ccc(F)cc4)CC3)c2)CC(C)O1 (centres undefined) returned MPTP inh 0, GPR7 antagonist -19, DAGLB inh -1, TAAR1 antag -19 and TAAR1 agonist 2.
For Oc1ccc(C(c2nnnn2C2CCCC2)N2CCc3ccccc3C2)cc1 (centres undefined) the results were MPTP inh 2, GPR7 antagonist 2, DAGLB inh -5, TAAR1 antag 84* and TAAR1 agonist 82*.
`CC(C)Cn1cnc2c(c(-c3ccccc3)c(-c3ccccc3)n2Cc2ccco2)c1=N` gave MPTP inh 9, GPR7 antagonist 21, DAGLB inh 3, TAAR1 antag -8 and TAAR1 agonist 42*.
Cc1ccccc1OCCN1C(=O)C(=O)c2cccc(C)c21 was read as MPTP inh -3, GPR7 antagonist 21*, DAGLB inh 9, TAAR1 antag 23 and TAAR1 agonist 0.
For Cc1ccc(S(=O)(=O)N2CC(CBr)=CCC2c2ccccc2)cc1 (centres undefined) the results were TAAR1 antag -21 and TAAR1 agonist 1.
Screening CCOP(=O)(c1ccccc1)c1nc(-c2ccccc2C)oc1N1CCCCC1 (centres undefined) returned GPR7 antagonist -17, TAAR1 antag -12 and TAAR1 agonist 60*.
For O=C(Nc1ccccc1)c1nc[nH]c1C(=O)NCCCNC(=O)c1[nH]cnc1C(=O)Nc1ccccc1 the results were MPTP inh -1, DAGLB inh 1, TAAR1 antag 54* and TAAR1 agonist 19.
O=C(N[C@@H](Cc1cccnc1)C(=O)N1CCC[C@H]1C(=O)NCc1ccccc1)c1ccccc1 was read as TAAR1 antag 4 and TAAR1 agonist 0.
Screening CCOC(=O)c1c(NC(=O)c2cc(-c3ccc(Cl)s3)nc3ccccc23)sc(C(N)=O)c1C returned MPTP inh 2, GPR7 antagonist -8, DAGLB inh 3, TAAR1 antag -7 and TAAR1 agonist 1.
Screening CC(=O)C1CCC2C3CC(C)=C4CC(O)CCC4(C)C3CCC12C (centres undefined) returned MPTP inh 0, DAGLB inh -4, TAAR1 antag -26 and TAAR1 agonist -2.
`CCOC(=O)c1c(C)[nH]c(C)c1C(=O)CSc1nc2ccccc2n1CC` gave MPTP inh -1, GPR7 antagonist -5, DAGLB inh -1, TAAR1 antag 49* and TAAR1 agonist 15.
Screening COc1ccccc1CNc1nc(Nc2cccc(-c3cnco3)c2)c2sccc2n1 returned MPTP inh 6, TAAR1 antag 76* and TAAR1 agonist 2.
O=c1oc2ccc(C#CC3(O)CCCCC3)cc2cc1-n1cc(-c2ccccn2)nn1 was read as MPTP inh 1, DAGLB inh -1, TAAR1 antag 52* and TAAR1 agonist 18.
Screening COc1ccc(NC(=O)c2ccc3nc[nH]c3c2)cc1 returned MPTP inh 0, GPR7 antagonist -1, DAGLB inh 0, TAAR1 antag -15 and TAAR1 agonist 3.
CCCc1ccc(OCc2ccc(C(=O)N3CCN(c4ccccn4)CC3)o2)c(OC)c1 was read as MPTP inh 13, GPR7 antagonist -13, DAGLB inh -3, TAAR1 antag 51* and TAAR1 agonist 9.
`CCOC(=O)c1ccccc1NC(=O)Cn1c(-c2nonc2N)nc2ccccc21` gave MPTP inh 4, GPR7 antagonist 21*, DAGLB inh -3, TAAR1 antag 25 and TAAR1 agonist 5.
CCCc1cc(=O)oc2c3c(cc(OCC(=O)NCc4ccccn4)c12)OC(C)(C)CC3 was read as MPTP inh -2, GPR7 antagonist -6, DAGLB inh -3, TAAR1 antag 49* and TAAR1 agonist 2.
CC(C(=O)Nc1ccc(OCc2ccccc2)cc1)N1CCCC1 (centres undefined) was read as MPTP inh 0, GPR7 antagonist -1, DAGLB inh 2, TAAR1 antag -11 and TAAR1 agonist 5.
Screening O=C(N[C@H](Cc1ccccc1)C(=O)N1CCN(Cc2ccccn2)CC1)[C@H]1O[C@@H](n2ccc(=O)[nH]c2=O)[C@H](O)[C@@H]1O returned TAAR1 antag -6 and TAAR1 agonist 1.
`C[C@H]1CN([C@@H](C)CO)C(=O)c2cc(Br)cnc2O[C@@H]1CN(C)S(=O)(=O)c1cn(C)cn1` gave MPTP inh -1, DAGLB inh -1, TAAR1 antag 14 and TAAR1 agonist 0.

Compound activity deposited in PubChem by several laboratories.
